Source: ChEMBL document CHEMBL3271948, “Irreversible enzyme inhibitors. 200. Active-site-directed inhibitors of deoxycytidine kinase” (J Med Chem, 1977)
≈ marks a conversion by molar mass, not a printed value. Calls of active or inactive are those of the source. No cut-off for these calls is given here.

Legend:
[1] = Maximum solubility of the compound; format: physicochemical
[2] = biological target: Deoxycytidine kinase (Rattus norvegicus, UniProt P48769); experiment: (§1) Irreversible inhibition of Walker 256 rat tumor deoxycytidine kinase by [3H]deoxycytidine binding assay; conditions: read-out: I50
In short: (§2)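 Enzyme came from the 0–45% (NH4)2SO4 fraction of Walker 256 rat tumor, treated with 1 M HOAc. The assay contained [3H]deoxycytidine 0.025 mM, ATP 5 mM, MgCl2 5 mM and Tris pH 8.0 buffer 50 mM. Inhibitor was added in DMSO. Phosphorylated product was measured by adsorption to DEAE-cellulose filter disks. Inhibition was expressed as V0/V1, the uninhibited over the inhibited rate.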

[3] = biological target: Deoxycytidine kinase (Rattus norvegicus) (UniProt P48769); experiment: Irreversible inhibition of Walker 256 rat tumor deoxycytidine kinase assessed as ratio of V0/V1 by [3H]deoxycytidine binding assay; in short: as §2
[4] = biological target: Deoxycytidine kinase (Rattus norvegicus) (UniProt P48769); experiment: as §1; in short: as §2

Sequence of Deoxycytidine kinase (Rattus norvegicus) (P48769 whole entry): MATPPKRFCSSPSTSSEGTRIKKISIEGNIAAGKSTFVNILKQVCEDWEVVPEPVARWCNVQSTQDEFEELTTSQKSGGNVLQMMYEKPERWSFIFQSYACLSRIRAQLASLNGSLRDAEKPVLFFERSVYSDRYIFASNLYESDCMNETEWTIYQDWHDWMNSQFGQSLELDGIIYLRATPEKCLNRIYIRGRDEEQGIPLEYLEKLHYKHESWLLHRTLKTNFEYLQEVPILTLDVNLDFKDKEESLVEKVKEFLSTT
Sequence of Deoxycytidine kinase (P48769 whole entry): as above

SMILES	solubility [1] [µM]	IC50 [2] [µM]	Ratio [3]	inhibition [4]	IC [4] [mM]
Nc1cc[nH]c(=O)n1	–	–	1	–	10
Nc1ccn(CCCOc2ccccc2)c(=O)n1	–	2500	2	–	2.5
CCCn1ccc(N)nc1=O	–	12000	1.4	–	5
Nc1ccnc(OCc2ccccc2)n1	–	6000	2.4	–	7.5
Nc1cc(NCc2ccccc2)[nH]c(=O)n1	–	–	–	inactive	–
Nc1ccn(CCCCc2ccccc2)c(=O)n1	1000 (≈ 243 µg/mL)	1000	2	–	–
Nc1cc(OCc2ccccc2)ncn1	–	–	–	inactive	–
COCCOc1nccc(N)n1	–	–	1	–	5
Nc1ccnc(SCCCOc2ccccc2)n1	1000 (≈ 261 µg/mL)	2000	1.5	–	–
CCCCNc1cc(N)nc(=O)[nH]1	–	–	–	inactive	–
COc1ccc(-c2c[nH]c(=O)nc2N)cc1	–	–	–	inactive	–
CC(=O)Nc1cc[nH]c(=O)n1	–	–	–	inactive	–
CCCCCNc1cc[nH]c(=O)n1	–	–	–	inactive	–
CS(=O)(=O)c1nc(N)cc(OCc2ccccc2)n1	–	–	–	inactive	–
Nc1ccn(-c2cccc3ccccc23)c(=O)n1	500 (≈ 119 µg/mL)	1500	1.4	–	–
Nc1ccnc(Sc2ccc3ccccc3c2)n1	500 (≈ 127 µg/mL)	500	2	–	–
Oc1nccc(Nc2ccccc2)n1	–	–	–	inactive	–
O=C(Nc1ccnc(=O)[nH]1)c1ccccc1	–	–	–	inactive	–

Second part, the compound after the results:

solubility [1] [µM]	IC50 [2] [µM]	Ratio [3]	inhibition [4]	IC [4] [mM]	SMILES
1000 (≈ 252 µg/mL)	1000	2	–	–	Nc1ccnc(SCc2ccc(Cl)cc2)n1
–	–	–	inactive	–	Nc1cc(Nc2ccccc2)[nH]c(=O)n1
–	–	–	inactive	–	Nc1nc(=O)[nH]cc1-c1ccc(Cl)c(Cl)c1
–	5000	2	–	5	CC(C)CCn1ccc(N)nc1=O
250 (≈ 55.8 µg/mL)	1000	1.5	–	–	CCCCCCCCOc1nccc(N)n1
–	2800	2.8	–	4	Nc1ccnc(SCc2ccccc2)n1
–	–	–	inactive	–	Nc1cc(OCc2ccccc2)[nH]c(=O)n1
–	–	–	inactive	–	O=c1nc(NCc2ccccc2)cc[nH]1
–	6000	1.8	–	5	Nc1ccn(CCOc2ccccc2)c(=O)n1
500 (≈ 130 µg/mL)	1000	1.5	–	–	Nc1ccnc(SCCCCc2ccccc2)n1
2500 (≈ 503 µg/mL)	12000	1.4	–	–	Nc1ccn(Cc2ccccc2)c(=O)n1
–	7000	3.6	–	10	CCCCCOc1nccc(N)n1
–	–	–	inactive	–	CSc1nc(N)cc(OCc2ccccc2)n1
–	–	1	–	5	CCCOc1nccc(N)n1
–	5000	2	–	5	Nc1ccnc(Oc2ccc(Cl)cc2)n1
–	2600	2	–	2.6	CCCCCSc1nccc(N)n1
